The results in this text go back to ChEMBL document CHEMBL1135657, “Novel dual inhibitors of AChE and MAO derived from hydroxy aminoindan and phenethylamine as potential treatment for Alzheimer's disease” (J Med Chem, 2002).

pIC50: −log10 of the molar value. Some results are limits rather than exact numbers.

Test [1] concerns the target T1, Amine oxidase [flavin-containing] B (Rattus norvegicus, UniProt P19643).
T1 sequence (P19643 whole entry): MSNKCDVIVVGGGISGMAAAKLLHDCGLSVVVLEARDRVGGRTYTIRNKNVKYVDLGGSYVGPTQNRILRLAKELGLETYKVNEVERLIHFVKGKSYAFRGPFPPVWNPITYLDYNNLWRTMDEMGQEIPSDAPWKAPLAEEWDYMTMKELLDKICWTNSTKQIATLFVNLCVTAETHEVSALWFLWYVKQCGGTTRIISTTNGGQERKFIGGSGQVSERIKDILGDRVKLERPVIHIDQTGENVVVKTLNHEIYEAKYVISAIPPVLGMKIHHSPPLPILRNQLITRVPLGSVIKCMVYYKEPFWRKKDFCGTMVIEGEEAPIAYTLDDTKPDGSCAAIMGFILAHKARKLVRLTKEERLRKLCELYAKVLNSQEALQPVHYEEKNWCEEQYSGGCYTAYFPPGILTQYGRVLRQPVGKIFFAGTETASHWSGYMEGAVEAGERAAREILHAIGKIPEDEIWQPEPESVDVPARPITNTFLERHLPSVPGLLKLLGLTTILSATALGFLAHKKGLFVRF
Description: biochemical. In kind it is tissue-based, Brain.

Test [2] addresses T2, Amine oxidase [flavin-containing] A (Rattus norvegicus, UniProt P21396).
T2 sequence (P21396 whole entry): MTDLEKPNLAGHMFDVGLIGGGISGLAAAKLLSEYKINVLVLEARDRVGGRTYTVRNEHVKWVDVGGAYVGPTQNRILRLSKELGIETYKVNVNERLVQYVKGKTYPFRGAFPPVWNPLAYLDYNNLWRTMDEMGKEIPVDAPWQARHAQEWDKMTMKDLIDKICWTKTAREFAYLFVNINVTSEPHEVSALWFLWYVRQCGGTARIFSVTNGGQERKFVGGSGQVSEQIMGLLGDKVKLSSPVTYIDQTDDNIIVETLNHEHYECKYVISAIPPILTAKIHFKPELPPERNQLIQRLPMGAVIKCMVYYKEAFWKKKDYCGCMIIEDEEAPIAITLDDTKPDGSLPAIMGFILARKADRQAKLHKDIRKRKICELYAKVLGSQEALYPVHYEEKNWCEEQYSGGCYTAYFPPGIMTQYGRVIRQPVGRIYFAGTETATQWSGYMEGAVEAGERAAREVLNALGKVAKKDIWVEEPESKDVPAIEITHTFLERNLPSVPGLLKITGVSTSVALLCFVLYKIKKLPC
Put plainly: In vitro inhibitory concentration against Monoamine oxidase A of rat brain homogenates; value ranges from 0.5-3.7. In kind it is tissue-based.

Test [3] deals with T3, Acetylcholinesterase (Homo sapiens, UniProt P22303). Description: In vitro inhibitory concentration against purified Acetylcholinesterase of human erythrocytes; value ranges from 1.32-2.23.
Test [4] addresses T4, Butyrylcholinesterase (Equus caballus, UniProt Q9N1N9). Put plainly: In vitro inhibitory concentration against Butyrylcholinesterase of horse serum; value ranges from 0.73-0.77. A digest of the protocol:
(§1)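 Ellman assay followed, with 200 µM butyrylthiocholine as substrate. Runs were in triplicate with four-point dose-response curves. IC50 and fiducial limits came from log concentration versus % inhibition.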

In test [5] the target is T1, Amine oxidase [flavin-containing] B. Put plainly: In vitro inhibitory concentration against Monoamine oxidase B of rat brain homogenates; value ranges from 0.3-1.2. In kind it is tissue-based.
Test [6] concerns the target T2, Amine oxidase [flavin-containing] A. Description: In vitro inhibitory concentration against Monoamine oxidase A of rat brain homogenates; value ranges from 0.09-0.16. In kind it is tissue-based.
The target of test [7] is T3, Acetylcholinesterase. Put plainly: In vitro inhibitory concentration against purified Acetylcholinesterase of human erythrocytes; value ranges from 5.4-38.2.
Test [8] addresses T4, Butyrylcholinesterase. Description: In vitro inhibitory concentration against Butyrylcholinesterase of horse serum; value ranges from 1.89-4.67. Put shortly:
as §1

Test [9] has as its target T2, Amine oxidase [flavin-containing] A. Put plainly: In vitro inhibitory concentration against Monoamine oxidase A of rat brain homogenates; value ranges from 13-17. It counts as tissue-based.
The target in test [10] is T1, Amine oxidase [flavin-containing] B. Put plainly: In vitro inhibitory concentration against Monoamine oxidase B of rat brain homogenates; value ranges from 0.2-0.8. In kind it is tissue-based.
Test [11] addresses T3, Acetylcholinesterase. Description: In vitro inhibitory concentration against purified Acetylcholinesterase of human erythrocytes; value ranges from 0.18-0.44.
Test [12] has as its target T1, Amine oxidase [flavin-containing] B. Description: In vitro inhibitory concentration against Monoamine oxidase B of rat brain homogenates. In kind it is tissue-based.
The target in test [13] is T2, Amine oxidase [flavin-containing] A. Description: In vitro inhibitory concentration against Monoamine oxidase A of rat brain homogenates; value ranges from 60-150. It counts as tissue-based.
Test [14] addresses T3, Acetylcholinesterase. Description: In vitro inhibitory concentration against purified Acetylcholinesterase of human erythrocytes; value ranges from 2.2-6.9.
The target in test [15] is T1, Amine oxidase [flavin-containing] B. Put plainly: In vitro inhibitory concentration against Monoamine oxidase B of rat brain homogenates; value ranges from 0.18-0.30. It counts as tissue-based. A digest of the protocol:
(§2)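 Rat brain homogenate (in 0.3 M sucrose) as enzyme source; compounds diluted 10⁻²M to 10⁻⁹M in 0.05 M phosphate buffer with 0.15 μM clorgyline; preincubated 60 min at 37 °C, then 10 μM ¹⁴C-phenylethylamine added for 20 min more; stopped with citric acid; metabolites extracted into toluene/ethyl acetate, scintillation counted; activity as % of control, tranylcypromine blank.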

Test [16] addresses T2, Amine oxidase [flavin-containing] A. Description: In vitro inhibitory concentration against Monoamine oxidase A of rat brain homogenates; value ranges from 14-24. It counts as tissue-based.
Test [17] has the same target. Put plainly: In vitro inhibitory concentration against Monoamine oxidase A of rat brain homogenates; value ranges from 0.014-0.016. It counts as tissue-based.
Test [18] deals with T1, Amine oxidase [flavin-containing] B. Put plainly: In vitro inhibitory concentration against Monoamine oxidase B of rat brain homogenates; value ranges from […]. It counts as tissue-based. Put shortly:
as §2

The target of test [19] is T2, Amine oxidase [flavin-containing] A. Description: In vitro inhibitory concentration against Monoamine oxidase A of rat brain homogenates; value ranges from 110-520. In kind it is tissue-based.
The target of test [20] is T3, Acetylcholinesterase. Put plainly: In vitro inhibitory concentration against purified Acetylcholinesterase of human erythrocytes; value ranges from 0.12-0.32.
The target in test [21] is T3, Acetylcholinesterase. Description: In vitro inhibitory concentration against purified Acetylcholinesterase of human erythrocytes; value ranges from 5.24-30.8.
The target in test [22] is T4, Butyrylcholinesterase. Description: In vitro inhibitory concentration against Butyrylcholinesterase of horse serum; value ranges from 6.8-31.2. A digest of the protocol: as §1
The target of test [23] is T3, Acetylcholinesterase. Description: In vitro inhibitory concentration against purified Acetylcholinesterase of human erythrocytes; value ranges from 13.6-128.
The target in test [24] is T4, Butyrylcholinesterase. Put plainly: In vitro inhibitory concentration against Butyrylcholinesterase of horse serum; value ranges from 1.6-3.6.
The target of test [25] is T2, Amine oxidase [flavin-containing] A. Description: biochemical.
Test [26] has as its target T3, Acetylcholinesterase. Description: In vitro inhibitory concentration against purified Acetylcholinesterase of human erythrocytes; value ranges from 2.8-27.5.
Test [27] concerns the target T1, Amine oxidase [flavin-containing] B. Description: In vitro inhibitory concentration against Monoamine oxidase B of rat brain homogenates; value ranges from 0.23-0.34. In kind it is tissue-based.
The target of test [28] is T2, Amine oxidase [flavin-containing] A. Description: In vitro inhibitory concentration against Monoamine oxidase A of rat brain homogenates; value ranges from 0.8-1.0. In kind it is tissue-based.
Test [29] concerns the target T3, Acetylcholinesterase. Description: In vitro inhibitory concentration against purified Acetylcholinesterase of human erythrocytes; value ranges from 0.12-0.41.
Test [30] addresses T2, Amine oxidase [flavin-containing] A. Description: In vitro inhibitory concentration against Monoamine oxidase A of rat brain homogenates; value ranges from 9-52. It counts as tissue-based.

T4 sequence (Q9N1N9 whole entry): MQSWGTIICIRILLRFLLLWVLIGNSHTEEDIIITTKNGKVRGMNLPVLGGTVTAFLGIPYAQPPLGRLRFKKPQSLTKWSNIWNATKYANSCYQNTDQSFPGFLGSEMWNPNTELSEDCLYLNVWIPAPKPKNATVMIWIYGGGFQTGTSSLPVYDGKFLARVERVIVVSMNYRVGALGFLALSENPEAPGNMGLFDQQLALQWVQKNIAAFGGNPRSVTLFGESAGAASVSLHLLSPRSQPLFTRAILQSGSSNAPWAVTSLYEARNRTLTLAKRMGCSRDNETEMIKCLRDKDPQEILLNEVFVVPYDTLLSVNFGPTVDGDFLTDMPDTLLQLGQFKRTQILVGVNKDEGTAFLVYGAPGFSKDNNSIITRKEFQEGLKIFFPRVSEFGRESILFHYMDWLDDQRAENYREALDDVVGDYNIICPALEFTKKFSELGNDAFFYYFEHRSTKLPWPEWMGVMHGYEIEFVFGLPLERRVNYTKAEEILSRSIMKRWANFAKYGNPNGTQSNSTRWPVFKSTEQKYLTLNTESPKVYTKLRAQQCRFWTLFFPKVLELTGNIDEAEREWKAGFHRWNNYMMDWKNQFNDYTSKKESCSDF
T3 sequence (P22303 whole entry): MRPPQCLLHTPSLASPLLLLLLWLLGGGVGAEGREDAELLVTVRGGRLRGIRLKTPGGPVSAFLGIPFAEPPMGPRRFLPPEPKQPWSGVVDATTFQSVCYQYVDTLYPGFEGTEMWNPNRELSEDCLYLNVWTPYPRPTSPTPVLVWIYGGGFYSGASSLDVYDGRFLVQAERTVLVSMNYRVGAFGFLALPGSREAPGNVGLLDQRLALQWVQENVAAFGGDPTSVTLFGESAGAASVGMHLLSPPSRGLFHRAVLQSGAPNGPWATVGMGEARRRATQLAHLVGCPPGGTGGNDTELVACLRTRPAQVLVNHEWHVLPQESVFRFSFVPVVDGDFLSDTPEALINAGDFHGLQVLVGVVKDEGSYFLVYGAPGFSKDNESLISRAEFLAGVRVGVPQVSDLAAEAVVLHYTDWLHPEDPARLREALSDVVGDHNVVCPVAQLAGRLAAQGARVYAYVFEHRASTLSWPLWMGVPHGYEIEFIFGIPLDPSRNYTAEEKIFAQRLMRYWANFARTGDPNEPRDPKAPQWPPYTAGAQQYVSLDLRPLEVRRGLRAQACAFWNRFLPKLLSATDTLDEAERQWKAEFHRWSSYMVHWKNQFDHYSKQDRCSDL

`C#CCN(C)CCc1cccc(O)c1`: the results for the negative-log IC50 (pIC50) in test [1] and in [2] were 5.19 and 5.89, respectively.
For the compound `C#CCN(C)C(C)Cc1cccc(OC(=O)N(C)C)c1` (centres undefined), the pIC50 at Acetylcholinesterase [3] is 5.79; on Butyrylcholinesterase [4] it was 6.12; in test [5], 6.10; in [6], 6.92.
For `C#CCNC(C)Cc1cccc(OC(=O)N(C)CCCC)c1` (centres undefined), the pIC50 on Acetylcholinesterase [7] was 4.91; at Butyrylcholinesterase [8], 5.56; in [9], 4.82; in [10], 6.40.
Turning to `CN(C)C(=O)Oc1cccc(CCN)c1`, the pIC50 was 6.64 against Acetylcholinesterase [11], below 3.00 in test [12] and 4.02 in [13].
For the compound `C#CCNC(C)Cc1cccc(OC(=O)N(C)C2CCCCC2)c1` (centres undefined), the values for the pIC50 (against Acetylcholinesterase [14]; in test [15]; in [16]) were 5.44, 6.64 and 4.74, respectively.
With `C#CCN(C)C1CCc2ccc(O)cc21` (centres undefined), the pIC50 in [17] is 7.82; in test [18], 7.52.
As for `CCCN(C)C(=O)Oc1cccc(CCN)c1`, the pIC50 was below 3.00 in [12] and 3.62 in test [19].
For the compound `CN(C)CCc1cccc(OC(=O)N(C)C)c1`, the pIC50 against Acetylcholinesterase [20] was 6.80; in test [12], below 3.00.
`C#CCN[C@@H]1CCc2ccc(OC(=O)N(C)CCC)cc21`: the pIC50 against Acetylcholinesterase [21] was 4.97; on Butyrylcholinesterase [22] it was 4.83.
As for `C#CCN[C@H]1CCc2ccc(OC(=O)N(C)CC)cc21`, the pIC50 against Acetylcholinesterase [23] was 4.46; at Butyrylcholinesterase [24], 5.66; in test [12], below 3.00; in test [25], 3.26.
With `C#CCN(C)[C@@H](C)Cc1cccc(OC(=O)N(C)C2CCCCC2)c1`, the figures for the pIC50 (against Acetylcholinesterase [26]; in test [27]; in test [28]) were 5.20, 6.55 and 5.96, respectively.
Turning to `CNCCc1cccc(OC(=O)N(C)C)c1`, the pIC50 was 6.55 at Acetylcholinesterase [29], below 3.00 in test [12] and 4.66 in [30].
